Test results published in ChEMBL document CHEMBL2346563, “A series of nonsecosteroidal vitamin D receptor agonists for osteoporosis therapy” (Bioorg Med Chem, 2013).

How the values were obtained:
Rattus norvegicus [1] = experiment: Prevention of bone mineral density loss in ovariectomized immatured Sprague-Dawley rat osteoporosis model administered orally once daily for 5 times per week for 4 weeks; format: functional, organism-based
Summary of the method: (§1)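 Female 8-week-old Sprague–Dawley (Crj: CD (SD)) rats, ovariectomized or sham-operated, n = 6 per group. From one day after surgery, oral dosing five times per week for 4 weeks; vehicle was medium-chain triglyceride at 1 mL/kg. Distal femur BMD read by dual-energy X-ray absorptiometry 24 h after the last dose. ΔBMD (%) = (treated − vehicle)/(sham − vehicle) × 100. Mean ± SE.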

Rattus norvegicus [2] = experiment: Prevention of bone mineral density loss in ovariectomized immatured Sprague-Dawley rat osteoporosis model at 30 ng/kg, po once daily for 5 times per week for 4 weeks relative to control; format: functional; summary of the method: as §1
Rattus norvegicus [3] = experiment: Prevention of bone mineral density loss in ovariectomized immatured Sprague-Dawley rat osteoporosis model at 10 ng/kg, po once daily for 5 times per week for 4 weeks relative to control; format: functional; summary of the method: as §1
Rattus norvegicus [4] = experiment: Toxicity in ovariectomized immatured Sprague-Dawley rat osteoporosis model assessed as effect on serum calcium level at 30 ng/kg, po once daily for 5 times per week for 4 weeks relative to control; format: organism-based; conditions: in vivo, 3e-05 mg/kg, 672 h
Summary of the method: (§2)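 Ovariectomized female 8-week-old Sprague–Dawley rats, n = 6 per group. Oral dosing five times per week for 4 weeks in medium-chain triglyceride (1 mL/kg). Vehicle-treated OVX and sham rats served as controls. Abdominal aortic blood drawn under ether 24 h after the last dose; serum calcium measured by autoanalyzer. ΔCa (%) = (treated − vehicle)/vehicle × 100. Mean ± SE.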

Rattus norvegicus [5] = experiment: Toxicity in ovariectomized immatured Sprague-Dawley rat osteoporosis model assessed as effect on serum calcium level at 10 ng/kg, po once daily for 5 times per week for 4 weeks relative to control; format: organism-based; conditions: in vivo, 1e-05 mg/kg, 672 h; summary of the method: as §2
Rattus norvegicus [6] = experiment: Prevention of bone mineral density loss in ovariectomized immatured Sprague-Dawley rat osteoporosis model at 25 ng/kg, po once daily for 5 times per week for 4 weeks relative to control; format: functional; summary of the method: as §1
Rattus norvegicus [7] = experiment: Toxicity in ovariectomized immatured Sprague-Dawley rat osteoporosis model assessed as effect on serum calcium level at 50 ng/kg, po once daily for 5 times per week for 4 weeks relative to control; format: organism-based; conditions: in vivo, 5e-05 mg/kg, 672 h; summary of the method: as §2
Rattus norvegicus [8] = experiment: Prevention of bone mineral density loss in ovariectomized immatured Sprague-Dawley rat osteoporosis model at 50 ng/kg, po once daily for 5 times per week for 4 weeks relative to control; format: functional; summary of the method: as §1
Rattus norvegicus [9] = experiment: Toxicity in ovariectomized immatured Sprague-Dawley rat osteoporosis model assessed as effect on serum calcium level at 25 ng/kg, po once daily for 5 times per week for 4 weeks relative to control; format: organism-based; conditions: in vivo, 2.5e-05 mg/kg, 672 h; summary of the method: as §2
Rattus norvegicus [10] = experiment: Prevention of bone mineral density loss in ovariectomized immatured Sprague-Dawley rat osteoporosis model at 20 ng/kg, po once daily for 5 times per week for 4 weeks relative to control; format: functional; summary of the method: as §1
Rattus norvegicus [11] = experiment: Toxicity in ovariectomized immatured Sprague-Dawley rat osteoporosis model assessed as effect on serum calcium level at 320 ng/kg, po once daily for 5 times per week for 4 weeks relative to control; format: organism-based; conditions: in vivo, 0.00032 mg/kg, 672 h; summary of the method: as §2
Rattus norvegicus [12] = experiment: Toxicity in ovariectomized immatured Sprague-Dawley rat osteoporosis model assessed as effect on serum calcium level at 20 ng/kg, po once daily for 5 times per week for 4 weeks relative to control; format: organism-based; conditions: in vivo, 2e-05 mg/kg, 672 h; summary of the method: as §2
Rattus norvegicus [13] = experiment: Toxicity in ovariectomized immatured Sprague-Dawley rat osteoporosis model assessed as effect on serum calcium level at 80 ng/kg, po once daily for 5 times per week for 4 weeks relative to control; format: organism-based; conditions: in vivo, 8e-05 mg/kg, 672 h; summary of the method: as §2
Rattus norvegicus [14] = experiment: Prevention of bone mineral density loss in ovariectomized immatured Sprague-Dawley rat osteoporosis model at 320 ng/kg, po once daily for 5 times per week for 4 weeks relative to control; format: functional; summary of the method: as §1
Rattus norvegicus [15] = experiment: Prevention of bone mineral density loss in ovariectomized immatured Sprague-Dawley rat osteoporosis model at 80 ng/kg, po once daily for 5 times per week for 4 weeks relative to control; format: functional; summary of the method: as §1
Salmonella typhimurium = experiment: Genotoxicity in Salmonella typhimurium by Ames test; format: toxicity, organism-based; conditions: salmonella enterica subsp. enterica serovar typhimurium
[16] = AUC (infinity) in Sprague-Dawley rat at 100 ug/kg, iv; format: ADME, organism-based; design: dose 100 ug/kg, time infinity, route intravenous; conditions: plasma, 0.1 mg/kg
Summary of the method: (§3)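 Male Sprague–Dawley rats, 8 weeks old, fed, n = 3 per route. Single 100 µg/kg dose, iv in ethanol/Tween20/saline (10:2:88) or po in ethanol/MCT (1:9). Blood taken from the jugular vein and centrifuged to plasma. Drug extracted with diethyl ether and quantified by LC-MS/MS. Bioavailability given as F (%).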

[17] = Half life in Sprague-Dawley rat at 100 ug/kg, iv; format: ADME, organism-based; conditions: in vivo, 0.1 mg/kg; summary of the method: as §3
[18] = Half life in Sprague-Dawley rat at 100 ug/kg, po; format: ADME, organism-based; conditions: in vivo, 0.1 mg/kg; summary of the method: as §3
Rattus norvegicus [19] = experiment: Toxicity in ovariectomized matured Sprague-Dawley rat osteoporosis model assessed as effect on serum calcium level at 12 ng/kg, po once daily for 5 times per week for 4 weeks relative to control; format: organism-based; conditions: in vivo, 1.2e-05 mg/kg, 672 h
Summary of the method: (§4)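 Female 8-month-old Sprague–Dawley rats, ovariectomized or sham-operated, n = 8 per group. Starting one day post-surgery, oral dosing at 0.75–12 ng/kg, five times per week for 4 weeks; vehicle was MCT at 1 mL/kg. At 24 h after the last dose, aortic blood was taken for serum calcium by autoanalyzer. Distal femur and lumbar spine BMD measured by DXA.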

Rattus norvegicus [20] = experiment: Toxicity in ovariectomized matured Sprague-Dawley rat osteoporosis model assessed as effect on serum calcium level at 0.75 to 6 ng/kg, po once daily for 5 times per week for 4 weeks relative to control; format: organism-based; conditions: in vivo, 672 h; summary of the method: as §4
Rattus norvegicus [21] = experiment: Prevention of bone mineral density loss in ovariectomized immatured Sprague-Dawley rat osteoporosis model at 40 ng/kg, po once daily for 5 times per week for 4 weeks relative to control; format: functional; summary of the method: as §1
[22] = Volume of distribution at steady state in Sprague-Dawley rat at 100 ug/kg, iv; format: ADME, organism-based; conditions: in vivo, 0.1 mg/kg, read-out: Vdss; summary of the method: as §3
[23] = Genotoxicity in micronucleus (unknown origin) by micronucleus assay
[24] = Total clearance in Sprague-Dawley rat at 100 ug/kg, iv; format: ADME, organism-based; conditions: in vivo, 0.1 mg/kg; summary of the method: as §3
[25] = Cmax in Sprague-Dawley rat at 100 ug/kg, po; format: ADME, organism-based; design: dose 100 ug/kg, route oral; conditions: in vivo, 0.1 mg/kg; summary of the method: as §3
Rattus norvegicus [26] = experiment: Toxicity in ovariectomized matured Sprague-Dawley rat osteoporosis model assessed as effect on body weight at 0.75 to 12 ng/kg, po once daily for 5 times per week for 4 weeks; format: organism-based; conditions: in vivo, 672 h
[27] = Mean residence time in Sprague-Dawley rat at 100 ug/kg, iv; format: ADME, organism-based; conditions: in vivo, 0.1 mg/kg; summary of the method: as §3
Rattus norvegicus [28] = experiment: Toxicity in ovariectomized immatured Sprague-Dawley rat osteoporosis model assessed as effect on serum calcium level at 40 ng/kg, po once daily for 5 times per week for 4 weeks relative to control; format: organism-based; conditions: in vivo, 4e-05 mg/kg, 672 h; summary of the method: as §2
Rattus norvegicus [29] = experiment: Prevention of bone mineral density loss in distal femur of ovariectomized matured po dosed Sprague-Dawley rat osteoporosis model administered once daily for 5 times per week for 4 weeks; format: functional, organism-based; summary of the method: as §4
[30] = Mean residence time in Sprague-Dawley rat at 100 ug/kg, po; format: ADME, organism-based; conditions: in vivo, 0.1 mg/kg; summary of the method: as §3
[31] = AUC (infinity) in Sprague-Dawley rat at 100 ug/kg, po; format: ADME, organism-based; design: dose 100 ug/kg, time infinity, route oral; conditions: plasma, 0.1 mg/kg; summary of the method: as §3
[32] = Oral bioavailability in Sprague-Dawley rat at 100 ug/kg; format: ADME, organism-based; conditions: in vivo, 0.1 mg/kg; summary of the method: as §3

With CCC(CC)(c1ccc(/C=C/C(O)(C(F)(F)F)C(F)(F)F)c(C)c1)c1ccc(-c2ccc(CC(=O)O)c(F)c2)c(C)c1 the Activity (Rattus norvegicus [1]) was “Dose-dependent effect”.
CCC(CC)(c1ccc(/C=C/C(O)(C(F)(F)F)C(F)(F)F)c(C)c1)c1ccc(-c2ccc(CC(=O)O)cc2)c(C)c1 showed an Activity (Rattus norvegicus [2]) of 89%, an Activity (Rattus norvegicus [3]) of 47% and an Activity (Rattus norvegicus [4]) of 6.9%. The Activity (Rattus norvegicus [1]) was “Dose-dependent effect” and the Activity (Rattus norvegicus [5]) was 0.6%.
With CCC(O)(/C=C/c1ccc(C(CC)(CC)c2ccc(-c3ccc(CC(=O)O)cc3)c(C)c2)cc1C)CC the Activity (Rattus norvegicus [6]) was 42%, the Activity (Rattus norvegicus [7]) was 8.7% and the Activity (Rattus norvegicus [8]) was 81%. The Activity (Rattus norvegicus [9]) was 0.7% and the Activity (Rattus norvegicus [1]) was “Dose-dependent effect”.
In the case of C=C1/C(=C\C=C2/CCC[C@]3(C)[C@@H]([C@H](C)CCCC(C)(C)O)CC[C@@H]23)C[C@@H](O)C[C@@H]1O [CALCITRIOL], the Activity (Rattus norvegicus [10]) is reported as 4%, the Activity (Rattus norvegicus [11]) is reported as 5.1% and the Activity (Rattus norvegicus [12]) is reported as 2.5%. For the same compound, the Activity (Rattus norvegicus [13]) was 2.5%, the Activity (Rattus norvegicus [14]) was 58% and the Activity (Rattus norvegicus [15]) was 53%.
With CCC(O)(/C=C/c1ccc(C(CC)(CC)c2ccc(-c3ccc(CC(=O)O)cn3)c(C)c2)cc1C)CC the Activity (Salmonella typhimurium) was “Non-toxic”, the AUC(0-inf) [16] was 1130 ng·h/mL and the half-life [17] was 8.5 h. For the same compound, the half-life [18] was 17.6 h, the Activity (Rattus norvegicus [19]) was “Toxic” and the Activity (Rattus norvegicus [20]) was “Non-toxic”. For the same compound, the Activity (Rattus norvegicus [21]) was 198%, the Activity (Rattus norvegicus [10]) was 172% and the Activity (Rattus norvegicus [3]) was 122%. For the same compound, the Vd [22] was 0.99 L/kg, the Activity [23] was “Non-toxic” and the clearance [24] was 1.51 mL/min/kg. The Activity (Rattus norvegicus [12]) was 2.2%, the Cmax [25] was 54 ng/mL and the Activity (Rattus norvegicus [26]) was “Non-toxic”. For the same compound, the MRT [27] was 11.2 h, the Activity (Rattus norvegicus [28]) was 8.4% and the Activity (Rattus norvegicus [29]) was “Dose-dependent effect”. It also gave an MRT [30] of 28.3 h, an Activity (Rattus norvegicus [5]) of -2.9% and an AUC(0-inf) [31] of 1650 ng·h/mL. For the same compound, the bioavailability [32] was 95.1%.
